Source: ChEMBL document CHEMBL4400542, “Epidermal Growth Factor Receptor-Targeted Multifunctional Photosensitizers for Bladder Cancer Imaging and Photodynamic Therapy” (J Med Chem, 2019)

Legend:
UMUC3 [1] = test: Induction of apoptosis in human UM-UC-3 cells assessed as increase in apoptotic cells at 1 uM in absence of light by Annexin V/propidium iodide-staining based flow cytometry; assay type: cell-based; details: umuc3, 1 µM
UMUC3 [2] = test: Photo-activated cytotoxicity against human UM-UC-3 cells assessed as reduction in cell viability preincubated for 24 hrs followed by 1 J/cm2 light irradiation and measured after 48 hrs formulated with 2% pluronic F-127 solution by MTT assay; assay type: functional, cell-based; details: UMUC3, light or radiation study
In short: (§1)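 Cells plated at 10k per well, allowed 24 h to adhere, then PS added in two-fold dilutions from 1 µM top for 24 h. Irradiated at 665 nm, 1.0 J/cm2 at 3.2 mW/cm2. Viability by MTT 48 h after PDT: about 2 h incubation, formazan dissolved in DMSO, absorbance at 570 nm.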

[3] = Drug uptake in human UM-UC-3 cells assessed as increase in gray value intensity at 1 uM pretreated for 24 hrs followed by compound washout and measured after 4 hrs by Hoechst 33342 staining based fluorescence microscopy; assay type: ADME, cell-based; details: umuc3, 4 h
In short: (§2)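 Cells pre-incubated 24 h with free erlotinib before PS addition. Legend describes PS at 1 uM or erlotinib at 3 uM for 4 h, then three warm PBS washes. Imaged by fluorescence microscopy; grey value per field normalized to cell count, triplicate wells, each imaged in triplicate.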

[4] = Drug uptake in human UM-UC-3 cells xenografted in SCID mouse at 0.47 umol/kg formulated with 1% tween 80 solution and measured at 24 hrs post injection by IVIS analysis; assay type: ADME, cell-based, UMUC3; details: in vivo
In short: (§3)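 SCID mice (3/group) bearing UMUC3 or T24 tumors of 4–5 mm injected with PS at 0.47 µmol/kg in Tween80 or Pluronic F-127. Tumor, liver and skin fluorescence followed by IVIS optical imaging (ex 675 nm, em 720) at several time points including 24 h.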

T-24 [5] = test: Photo-activated cytotoxicity against human T24 cells assessed as reduction in cell viability preincubated for 24 hrs followed by 1 J/cm2 light irradiation and measured after 48 hrs formulated with 1% tween 80 solution by MTT assay; assay type: functional, cell-based; details: T-24, light or radiation study; in short: as §1
UMUC3 [6] = test: Induction of oxidative stress in human UM-UC-3 cells assessed as increase in ROS production at 1 uM in presence of 1 J/cm2 light irradiation and measured at 20 min post light exposure by DCFDA-fluorescence based assay relative to control; assay type: functional
In short: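 UMUC3 cells at 10k per well; after 24 h, PS added at 1 µM for 24 h (Tween80 formulation). DCFDA 1 µM for 20 min, fluorescence read (ex 492, em 517). Then 665 nm light, 1 J total at 3.2 mW/cm2, and read again. No-DCFDA background subtracted; 0.05% H2O2 control wells.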

[7] = Drug accumulation in mitochondria of human UM-UC-3 cells at 500 nM formulated with 2% pluronic F-127 solution after 24 hrs by mitotracker red based fluorimetry; assay type: ADME; details: umuc3, 24 h, 0.5 µM
[8] = Drug uptake in human UM-UC-3 cells assessed as increase in gray value intensity at 500 nM after 48 hrs in absence of gleevec by Hoechst 33342 staining based fluorescence microscopy; assay type: ADME, cell-based; details: umuc3, 24 h, 0.5 µM, in the assay text read “24 hrs” for “48 hrs”
In short: (§4)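 Cells plated at 100k per well, grown to 80% confluency, refreshed, then incubated 24 h with PS at 500 nM with or without Gleevec 5 µM. Washed twice with PBS, Hoechst 33342 added, imaged by fluorescence microscopy; grey value normalized to cell number, triplicate groups and images.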

[9] = Drug accumulation in lysosomes of human T24 cells at 500 nM formulated with 1% tween 80 solution after 24 hrs by lysosphere green based fluorimetry; assay type: ADME, subcellular, Lysosome; details: t-24, 24 h, 0.5 µM
[10] = Drug accumulation in mitochondria of human T24 cells at 500 nM formulated with 1% tween 80 solution after 24 hrs by mitotracker red based fluorimetry; assay type: ADME; details: t-24, 24 h, 0.5 µM
[11] = Drug accumulation in lysosomes of human UM-UC-3 cells at 500 nM formulated with 1% tween 80 solution after 24 hrs by lysosphere green based fluorimetry; assay type: ADME, subcellular, Lysosome; details: umuc3, 24 h, 0.5 µM
[12] = Drug accumulation in lysosomes of human UM-UC-3 cells at 500 nM formulated with 2% pluronic F-127 solution after 24 hrs by lysosphere green based fluorimetry; assay type: ADME, subcellular, Lysosome; details: umuc3, 24 h, 0.5 µM
[13] = Drug accumulation in lysosomes of human T24 cells at 500 nM formulated with 2% pluronic F-127 solution after 24 hrs by lysosphere green based fluorimetry; assay type: ADME, subcellular, Lysosome; details: t-24, 24 h, 0.5 µM
[14] = Drug uptake in human UM-UC-3 cells xenografted in SCID mouse at 0.47 umol/kg formulated with 2% pluronic F-127 solution and measured at 24 hrs post injection by IVIS analysis; assay type: ADME, cell-based, UMUC3; details: in vivo; in short: as §3
[15] = Drug accumulation in human UM-UC-3 cells at 500 nM formulated with 2% pluronic F-127 solution after 24 hrs by CARY-fluorimetry; assay type: ADME, cell-based; details: umuc3, 24 h, 0.5 µM
UMUC3 [16] = test: Anti-tumor activity against human UM-UC-3 cells xenografted in SCID mouse assessed as tumor cure at 0.47 umol/kg, iv in presence of 135 J/cm2 light irradiation at 24 hrs post injection and measured at day 60; assay type: functional
In short: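 UMUC-3 cells implanted in right flank of SCID mice; at 4–5 mm tumors, PS given i.v. at 0.47 µmol/kg. Tumors exposed to 665 nm light, 135 J/cm2 at 75 mW/cm2, 24 h post-injection. Tumor regrowth monitored daily; mice euthanized at >400 mm3; tumor-free status scored at day 60.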

UMUC3 [17] = test: Photo-activated cytotoxicity against human UM-UC-3 cells assessed as reduction in cell viability preincubated for 24 hrs followed by 1 J/cm2 light irradiation and measured after 48 hrs formulated with 1% tween 80 solution by MTT assay; assay type: functional, cell-based; details: UMUC3, light or radiation study; in short: as §1
T-24 [18] = test: Photo-activated cytotoxicity against human T24 cells assessed as reduction in cell viability preincubated for 24 hrs followed by 1 J/cm2 light irradiation and measured after 48 hrs formulated with 2% pluronic F-127 solution by MTT assay; assay type: functional, cell-based; details: T-24, light or radiation study; in short: as §1
[19] = Drug accumulation in mitochondria of human T24 cells at 500 nM formulated with 2% pluronic F-127 solution after 24 hrs by mitotracker red based fluorimetry; assay type: ADME; details: t-24, 24 h, 0.5 µM
[20] = Stability at -20 degC for 2 months; assay type: physicochemical; details: 1461 h
In short: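 Formulated PS stored at -4 °C or -20 °C for two months; checked for precipitation and pH change.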

[21] = Drug accumulation in human UM-UC-3 cells at 500 nM formulated with 1% tween 80 solution after 24 hrs by CARY-fluorimetry; assay type: ADME, cell-based; details: umuc3, 24 h, 0.5 µM
[22] = Drug uptake in human T24 cells xenografted in SCID mouse at 0.47 umol/kg formulated with 1% tween 80 solution and measured at 24 hrs post injection by IVIS analysis; assay type: ADME, cell-based, T-24; details: in vivo; in short: as §3
[23] = Drug uptake in human UM-UC-3 cells assessed as increase in gray value intensity at 500 nM after 48 hrs in presence of gleevec by Hoechst 33342 staining based fluorescence microscopy; assay type: ADME, cell-based; details: umuc3, 24 h, 0.5 µM, in the assay text read “after 24 hrs” for “after 48 hrs”; in short: as §4
[24] = Stability at -4 degC for 2 months; assay type: physicochemical; details: 1461 h
In short: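 Photosensitizer formulations in Tween80 or Pluronic F-127 were stored at -4 °C, alongside a -20 °C set, for two months. Stability was judged by visible precipitation and change in pH.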

[25] = Drug uptake in human T24 cells assessed as increase in gray value intensity at 1 uM pretreated for 24 hrs followed by compound washout and measured after 4 hrs by Hoechst 33342 staining based fluorescence microscopy; assay type: ADME, cell-based; details: t-24, 4 h; in short: as §2
T-24 [26] = test: Induction of apoptosis in human T24 cells assessed as increase in apoptotic cells at 1 uM in absence of light by Annexin V/propidium iodide-staining based flow cytometry; assay type: cell-based; details: t-24, 1 µM
[27] = Drug uptake in human T24 cells xenografted in SCID mouse at 0.47 umol/kg formulated with 2% pluronic F-127 solution and measured at 24 hrs post injection by IVIS analysis; assay type: ADME, cell-based, T-24; details: in vivo; in short: as §3
[28] = Drug accumulation in mitochondria of human UM-UC-3 cells at 500 nM formulated with 1% tween 80 solution after 24 hrs by mitotracker red based fluorimetry; assay type: ADME; details: umuc3, 24 h, 0.5 µM

Question: With CCC1=C(C)c2cc3[nH]c(cc4nc(c5c6[nH]c(cc1n2)c(C)c6C(=O)C5)[C@@H](CCC(=O)NCc1cccc(C#Cc2cccc(Nc5ncnc6cc(OCCOC)c(OCCOC)cc56)c2)c1)[C@@H]4C)c(C)c3C(C)OCc1cccc([127I])c1 (stereo partly drawn) as the molecule, how does the Activity (UMUC3 [1]) read?
Answer: Its Activity is “Non-Toxic”.

Question: What about the IC50 (UMUC3 [2]) of the same molecule?
Answer: The IC50 was 58.4 nM.

Question: And the Drug uptake [3]?
Answer: Its Drug uptake is “Not Active”.

Question: And the Drug uptake [4]?
Answer: Its Drug uptake is “Active”.

Question: And the IC50 (T-24 [5])?
Answer: The IC50 was 137 nM.

Question: And the “fold change (FC)” value (UMUC3 [6])?
Answer: Its value is 4.5.

Question: And the Drug uptake [7]?
Answer: The Drug uptake was “Active”.

Question: And the Drug uptake [8]?
Answer: The Drug uptake was “Not Active”.

Question: What about the Drug uptake [9] of the same molecule?
Answer: Its Drug uptake is “Active”.

Question: And the Drug uptake [10]?
Answer: The Drug uptake was “Active”.

Question: And the Drug uptake [11]?
Answer: Its Drug uptake is “Active”.

Question: And the Drug uptake [12]?
Answer: The Drug uptake was “Active”.

Question: What about the Drug uptake [13] of the same molecule?
Answer: Its Drug uptake is “Active”.

Question: And the Drug uptake [14]?
Answer: Its Drug uptake is “Active”.

Question: And the Drug uptake [15]?
Answer: The Drug uptake was “Active”.

Question: What about the Activity (UMUC3 [16]) of the same molecule?
Answer: Its Activity is 55%.

Question: What about the IC50 (UMUC3 [17]) of the same molecule?
Answer: The IC50 was 36.4 nM.

Question: And the IC50 (T-24 [18])?
Answer: Its IC50 is 315 nM.

Question: What about the Drug uptake [19] of the same molecule?
Answer: Its Drug uptake is “Active”.

Question: And the Stability [20]?
Answer: The Stability was “Stable”.

Question: What about the Drug uptake [21] of the same molecule?
Answer: Its Drug uptake is “Active”.

Question: And the Drug uptake [22]?
Answer: The Drug uptake was “Active”.

Question: What about the Drug uptake [23] of the same molecule?
Answer: The Drug uptake was “Not Active”.

Question: And the Stability [24]?
Answer: The Stability was “Stable”.

Question: And the Drug uptake [25]?
Answer: Its Drug uptake is “Active”.

Question: What about the Activity (T-24 [26]) of the same molecule?
Answer: The Activity was “Non-Toxic”.

Question: And the Drug uptake [27]?
Answer: The Drug uptake was “Active”.

Question: And the Drug uptake [28]?
Answer: Its Drug uptake is “Active”.
